Tests used:
[1] = molecular target: T1, Alpha-1D adrenergic receptor (Homo sapiens, UniProt P25100); assay: Displacement of [3H]prazosin from human Alpha-1D adrenoceptor expressed in CHO cells; assay type: cell-based
T1 sequence (P25100 whole entry): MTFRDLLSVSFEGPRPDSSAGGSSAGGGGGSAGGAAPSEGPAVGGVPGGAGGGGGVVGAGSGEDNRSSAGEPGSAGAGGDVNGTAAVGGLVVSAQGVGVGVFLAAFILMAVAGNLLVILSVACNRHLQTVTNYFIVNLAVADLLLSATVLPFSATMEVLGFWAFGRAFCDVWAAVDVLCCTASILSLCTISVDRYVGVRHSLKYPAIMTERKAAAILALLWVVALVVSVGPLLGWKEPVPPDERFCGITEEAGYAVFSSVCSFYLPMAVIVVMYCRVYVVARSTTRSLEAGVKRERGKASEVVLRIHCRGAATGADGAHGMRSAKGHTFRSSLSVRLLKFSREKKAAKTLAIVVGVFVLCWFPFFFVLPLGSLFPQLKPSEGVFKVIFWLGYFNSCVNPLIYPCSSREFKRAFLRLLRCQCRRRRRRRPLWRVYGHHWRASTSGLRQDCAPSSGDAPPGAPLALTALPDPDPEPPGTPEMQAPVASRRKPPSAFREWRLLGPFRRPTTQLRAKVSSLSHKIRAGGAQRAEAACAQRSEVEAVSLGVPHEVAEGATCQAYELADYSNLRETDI
Outline: (§1)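 Radioligand competition binding used [3H]prazosin on membranes of CHO cells expressing human α1a, α1b or α1d adrenoceptor. IC50 values were converted to pKi by the Cheng-Prusoff equation. Data come from two to three experiments run in triplicate, agreeing within ±20%.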

NHDF [2] = assay: Induction of apoptosis in human NHDF cells assessed as caspase 3/7 activation after 24 hrs Caspase-Glo 3/7 assay; assay type: functional, cell-based
PC-3 [3] = assay: Induction of apoptosis in human PC3 cells assessed as caspase 3/7 activation after 24 hrs by Caspase-Glo 3/7 assay; assay type: functional, cell-based; conditions: PC-3, 24 h
PC-3 [4] = assay: Cytotoxicity against human PC3 cells after 72 hrs by CellTitter-Glo luminescent cell viability assay; assay type: functional, cell-based; conditions: PC-3, 72 h
NHDF [5] = assay: Cytotoxicity against human NHDF cells after 72 hrs by CellTitter-Glo luminescent cell viability assay; assay type: functional, cell-based
[6] = molecular target: T2, Alpha-1A adrenergic receptor (Rattus norvegicus) (UniProt P43140); assay: (§2) Antagonist activity at rat alpha1A adrenoceptor assessed as inhibition if norepinephrine-induced contraction of vas deference; assay type: functional
T2 sequence (whole entry): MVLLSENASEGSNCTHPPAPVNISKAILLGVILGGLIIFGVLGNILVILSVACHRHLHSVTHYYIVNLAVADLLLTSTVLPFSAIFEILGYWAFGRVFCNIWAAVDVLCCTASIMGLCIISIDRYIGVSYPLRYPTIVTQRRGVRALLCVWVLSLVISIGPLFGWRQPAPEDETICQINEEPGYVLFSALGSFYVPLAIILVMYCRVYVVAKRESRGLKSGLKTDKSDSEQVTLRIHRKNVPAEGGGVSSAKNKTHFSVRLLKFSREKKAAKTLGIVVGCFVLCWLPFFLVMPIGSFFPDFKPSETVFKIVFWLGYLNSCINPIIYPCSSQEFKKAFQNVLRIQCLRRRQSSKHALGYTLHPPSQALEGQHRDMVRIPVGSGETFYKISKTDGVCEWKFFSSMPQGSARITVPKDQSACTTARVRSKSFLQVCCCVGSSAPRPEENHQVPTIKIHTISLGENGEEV
Outline: (§3)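 Isolated rat tissue contraction assay. The α1A response used vas deferens with (-)-noradrenaline as agonist, α1D used thoracic aorta with (-)-noradrenaline, and α1B used spleen with (-)-phenylephrine. pA2 values are means ± SEM over three antagonist concentrations, each tested at least four times. Where the Schild slope differed from unity, pKB was calculated by van Rossum at the lowest antagonist concentration giving log(CR−1) ≥0.5.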

DU-145 [7] = assay: Cytotoxicity against human DU145 cells after 72 hrs by CellTitter-Glo luminescent cell viability assay; assay type: functional, cell-based; conditions: DU-145, 72 h
DU-145 [8] = assay: Induction of apoptosis in human DU145 cells assessed as caspase 3/7 activation after 24 hrs Caspase-Glo 3/7 assay; assay type: functional, cell-based; conditions: du-145
[9] = molecular target: T3, Alpha-1A adrenergic receptor (Homo sapiens, UniProt P35348); assay: Displacement of [3H]prazosin from human alpha1A adrenoceptor expressed in CHO cells; assay type: cell-based; outline: as §1
T3 sequence (P35348 whole entry): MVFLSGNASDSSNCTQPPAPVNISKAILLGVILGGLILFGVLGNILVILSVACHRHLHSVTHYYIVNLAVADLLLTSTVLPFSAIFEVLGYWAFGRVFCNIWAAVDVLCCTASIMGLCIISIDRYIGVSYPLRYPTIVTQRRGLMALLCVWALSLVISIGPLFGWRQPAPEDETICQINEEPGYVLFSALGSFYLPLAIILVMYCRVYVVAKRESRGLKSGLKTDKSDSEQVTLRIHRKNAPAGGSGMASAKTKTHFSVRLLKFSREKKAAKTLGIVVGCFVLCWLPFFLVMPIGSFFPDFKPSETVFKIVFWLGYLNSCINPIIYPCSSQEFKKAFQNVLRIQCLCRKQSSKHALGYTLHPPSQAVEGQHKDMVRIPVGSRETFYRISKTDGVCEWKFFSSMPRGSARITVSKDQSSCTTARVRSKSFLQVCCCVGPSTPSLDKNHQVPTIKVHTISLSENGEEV

[10] = molecular target: T4, Alpha-1B adrenergic receptor (Homo sapiens, UniProt P35368); assay: Displacement of [3H]prazosin from human Alpha-1B adrenoceptor expressed in CHO cells; assay type: cell-based; outline: as §1
T4 sequence (P35368 whole entry): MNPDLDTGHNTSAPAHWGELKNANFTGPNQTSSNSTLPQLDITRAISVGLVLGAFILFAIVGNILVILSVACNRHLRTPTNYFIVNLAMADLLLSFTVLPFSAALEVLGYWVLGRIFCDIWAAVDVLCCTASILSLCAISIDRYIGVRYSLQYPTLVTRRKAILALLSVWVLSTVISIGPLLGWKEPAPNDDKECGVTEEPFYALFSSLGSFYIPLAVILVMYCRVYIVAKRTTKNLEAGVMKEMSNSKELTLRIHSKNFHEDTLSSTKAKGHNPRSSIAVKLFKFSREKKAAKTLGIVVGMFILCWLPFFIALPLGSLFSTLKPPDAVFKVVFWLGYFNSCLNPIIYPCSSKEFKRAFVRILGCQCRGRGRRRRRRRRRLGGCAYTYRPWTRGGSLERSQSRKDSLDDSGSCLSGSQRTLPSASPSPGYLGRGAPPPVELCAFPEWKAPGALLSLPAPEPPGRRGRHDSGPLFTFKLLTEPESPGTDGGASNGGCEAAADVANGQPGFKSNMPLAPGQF

LNCaP [11] = assay: Induction of apoptosis in human LNCAP cells assessed as caspase 3/7 activation after 24 hrs Caspase-Glo 3/7 assay; assay type: functional, cell-based; conditions: lncap
[12] = molecular target: T5, Alpha-1D adrenergic receptor (Rattus norvegicus) (UniProt P23944); assay: Antagonist activity at rat Alpha-1D adrenoceptor assessed as inhibition if norepenephrine-induced contraction of thoracic aorta; assay type: functional, tissue-based; outline: as §3
T5 sequence (whole entry): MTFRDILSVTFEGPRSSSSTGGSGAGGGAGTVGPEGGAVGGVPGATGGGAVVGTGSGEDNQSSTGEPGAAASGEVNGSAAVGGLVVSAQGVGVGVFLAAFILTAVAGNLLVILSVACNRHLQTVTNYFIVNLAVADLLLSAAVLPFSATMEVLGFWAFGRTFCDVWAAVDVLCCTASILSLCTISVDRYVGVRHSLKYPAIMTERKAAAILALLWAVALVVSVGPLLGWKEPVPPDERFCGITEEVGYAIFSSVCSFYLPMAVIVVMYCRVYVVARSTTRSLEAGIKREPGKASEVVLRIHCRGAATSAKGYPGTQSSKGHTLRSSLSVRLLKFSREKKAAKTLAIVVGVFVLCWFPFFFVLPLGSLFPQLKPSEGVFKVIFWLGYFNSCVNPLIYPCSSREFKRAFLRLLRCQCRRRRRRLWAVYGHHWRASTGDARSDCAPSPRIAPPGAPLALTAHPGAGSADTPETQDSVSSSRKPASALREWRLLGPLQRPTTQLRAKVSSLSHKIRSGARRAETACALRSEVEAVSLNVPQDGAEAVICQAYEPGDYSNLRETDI

[13] = molecular target: T6, Alpha-1B adrenergic receptor (Rattus norvegicus) (UniProt P15823); assay: Antagonist activity at rat Alpha-1B adrenoceptor assessed as inhibition if phenylephrine-induced contraction of spleen; assay type: functional, tissue-based; outline: as §3
T6 sequence (whole entry): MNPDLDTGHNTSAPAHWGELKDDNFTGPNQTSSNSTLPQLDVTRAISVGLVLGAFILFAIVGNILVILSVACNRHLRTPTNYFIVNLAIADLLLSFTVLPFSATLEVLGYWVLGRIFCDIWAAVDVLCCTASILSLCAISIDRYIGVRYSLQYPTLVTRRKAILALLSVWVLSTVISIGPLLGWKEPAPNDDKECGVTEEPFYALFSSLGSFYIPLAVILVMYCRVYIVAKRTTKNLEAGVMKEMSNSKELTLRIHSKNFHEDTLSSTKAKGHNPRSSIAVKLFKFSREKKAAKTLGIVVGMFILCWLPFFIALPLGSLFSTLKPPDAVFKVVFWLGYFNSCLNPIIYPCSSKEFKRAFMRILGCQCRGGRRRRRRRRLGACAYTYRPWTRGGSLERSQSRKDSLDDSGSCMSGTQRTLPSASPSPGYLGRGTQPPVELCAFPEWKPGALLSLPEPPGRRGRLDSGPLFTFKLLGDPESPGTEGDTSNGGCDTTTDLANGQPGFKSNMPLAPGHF

LNCaP [14] = assay: Cytotoxicity against human LNCAP cells after 72 hrs by CellTitter-Glo luminescent cell viability assay; assay type: functional, cell-based
[15] = molecular target: T7, Alpha-1A adrenergic receptor (Rattus norvegicus, UniProt P43140); assay: as §2; assay type: functional; conditions: read-out: pA2 (converted); outline: as §3
T7 sequence (P43140 whole entry): T2 sequence (whole entry)

Row | Ki [1] [nM] | EC50 (NHDF [2]) [nM] | EC50 (PC-3 [3]) [nM] | pKb [6] | EC50 (DU-145 [8]) [nM] | Ki [9] [nM] | Ki [10] [nM] | EC50 (LNCaP [11]) [nM] | pKb [12] | pKb [13] | Kb [15] [nM] | SMILES | IC50 (PC-3 [4]) [nM] | IC50 (NHDF [5]) [nM] | IC50 (DU-145 [7]) [nM] | IC50 (LNCaP [14]) [nM]
1 | 1.58 | 10000 | 10000 | 8.51 | 10000 | 1.86 | 0.933 | 10000 | 8.64 | 8.35 |  | COc1cc2nc(N(C)CCCCCCN(C)C(=O)C3COc4ccccc4O3)nc(N)c2cc1OC (configuration not stated) | 8400 | 9800 | 9250 | 4610
2 | 0.17 |  |  |  |  | 5.5 | 0.324 |  |  |  | 1.23 | COc1cc2nc(N3CCN(C(=O)c4ccco4)[C@H]4CCCC[C@H]43)nc(N)c2cc1OC [CYCLAZOSIN] |  |  |  | 
3 | 0.49 |  |  |  |  | 3.39 | 1.41 |  |  |  |  | COc1cc2nc(N3CCN(C(=O)C4COc5ccccc5O4)[C@@H]4CCCC[C@@H]43)nc(N)c2cc1OC (single isomer, unassigned) | 1020 |  |  | 

— ChEMBL document CHEMBL1151946, “Doxazosin-related alpha1-adrenoceptor antagonists with prostate antitumor activity” (J Med Chem, 2009)
